This note sets out measurements from ChEMBL document CHEMBL1138769, “Antimitotic activity of 5-hydroxy-7-methoxy-2-phenyl-4-quinolones” (J Med Chem, 2004).

The test system of assay [1] is K562. Briefly: Ability to induce cells in G0/G1 phase. The format is functional, Homo sapiens. Also on record: concentration or dose not given beside the values. The procedure, abridged:
(§1)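 K562 human leukemic cells exposed continuously to test compound at 5 μM for 24 h. 10⁶ cells/mL resuspended in propidium iodide, held at 4 °C overnight, analysed by flow cytometry for DNA content. Doublets and aggregates excluded on FL2-area/FL2-width plot. Fraction of population in G0/G1, S and G2/M calculated.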

The test system of assay [2] is K562. Briefly: Ability to induce cells in G2/M phase. The format is functional, Homo sapiens. More on the design: concentration or dose not given beside the values. The method, boiled down:
as §1

The test system of assay [3] is K562. Briefly: Ability to induce cells in S phase. Type of assay: functional, Homo sapiens. More on the design: concentration or dose not given beside the values. The procedure, abridged: as §1
Assay [4] has as its system K562. Nature of the assay: Inhibitory concentration against K562 cell line. The format is functional, cell-based. The conditions noted are these: Homo sapiens. The procedure, abridged: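 MTT viability assay on exponentially growing K562 cells seeded at 3 × 10³ cells/well, grown 24 h before drug addition. After 72 h drug exposure MTT reagent added. Viability is absorbance as percent of untreated control wells. IC50 is the concentration giving 50% loss of viability. Triplicate wells, at least three separate experiments.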

Assay [5] concerns NCI-60 human tumor cell line panel (Homo sapiens). Nature of the assay: Growth inhibitory concentration is the concentration that reduced growth of NCI-60 cell lines by 50%.

pIC50: −log10 of the molar value.

As for `COc1cc(O)c2c(O)cc(-c3ccccc3F)nc2c1`, the results for the Activity with K562 [1], in the assay on K562 [2] and in the assay with K562 [3] were 23%, 41% and 37%, respectively. This molecule showed a pIC50 with K562 [4] of 5.82. The molecule also yielded a GI50 in assay [5] of 9.9 µM.
Consider `COc1cc(O)c2c(O)cc(Cc3ccccc3)nc2c1`, for which the Activity is given as 41% in the assay on K562 [1], 9% in the assay with K562 [2] and 50% with K562 [3].
The like results for `COc1cc(O)c2c(O)cc(-c3cccc(I)c3)nc2c1` were, in that order, 44%, 6% and 50%.
For the molecule `CCn1c(-c2ccccc2)cc(=O)c2c(O)cc(OC)cc21`, the figures for the Activity with K562 [1], in the assay with K562 [2] and in the assay on K562 [3] were 43%, 11% and 46%, respectively.
In the same order, the values of `COc1cc(O)c2c(O)cc(-c3cccc(-c4ccccc4)c3)nc2c1` are 46%, 9% and 45%.
In the case of `COc1cccc(-c2cc(O)c3c(O)cc(OC)cc3n2)c1`, the values for the Activity in the assay on K562 [1], with K562 [2] and with K562 [3] were 28%, 31% and 41%, respectively. Halving of growth in assay [5] (GI50) required 9.7 µM.
Consider `COc1cc(O)c2c(O)cc(-c3cccc(Br)c3)nc2c1`, for which the Activity in the assay on K562 [1] came to 51%; with K562 [2] it was 12%; with K562 [3], 37%.
As for `COc1cc(O)c2c(O)cc(-c3ccc(OC)c(F)c3)nc2c1`, the Activity in the assay with K562 [1] turned out to be 26%; in the assay on K562 [2] it was 20%; in the assay on K562 [3], 53%.
In the same order, the values of `Oc1cccc2nc(-c3ccccc3)cc(O)c12` are 26%, 21% and 52%.
In the same order, the values of `COc1cc(O)c2c(O)cc(-c3cccc(C(F)(F)F)c3)nc2c1` are 41%, 20% and 38%.
With `Oc1cccc2nc(-c3cccc(F)c3)cc(O)c12`, the Activity in the assay on K562 [1] was 17%; in the assay with K562 [2], 49%; in the assay with K562 [3], 33%.
In the same order, the values of `COc1cc(O)c2c(O)cc(-c3cccc(OC(F)(F)F)c3)nc2c1` are 32%, 32% and 35%.
With `COc1cc(O)c2c(O)cc(-c3cccc(Cl)c3)nc2c1`, the values for the Activity in the assay with K562 [1], with K562 [2] and in the assay with K562 [3] were 33%, 32% and 35%, respectively.
Turning to `COc1cc(O)c2c(O)cc(-c3ccccc3)nc2c1`, the Activity is given as 7% in the assay on K562 [1], 66% in the assay on K562 [2] and 26% in the assay on K562 [3]. This molecule gave a negative logarithm of the IC50 (pIC50) in the assay on K562 [4] of 5.74. For the same molecule, halving of growth in assay [5] (GI50) required 8.7 µM.
On to `COc1cc(O)c2c(O)cc(-c3cccc(F)c3)nc2c1`, for which the results for the Activity with K562 [1], in the assay with K562 [2] and in the assay with K562 [3] were 9%, 60% and 30%, respectively. In the assay with K562 [4], this molecule gave a pIC50 of 6.10. The molecule further displayed a GI50 in assay [5] of 14.5 µM.
Consider `CC[C@]1(O)C[C@@H]2CN(CCc3c([nH]c4ccccc34)[C@@](C(=O)OC)(c3cc4c(cc3OC)N(C)[C@H]3[C@@](O)(C(=O)OC)[C@H](OC(C)=O)[C@]5(CC)C=CCN6CC[C@]43[C@@H]65)C2)C1` [VINBLASTINE], for which the figures for the Activity with K562 [1], in the assay on K562 [2] and in the assay with K562 [3] were 33%, 37% and 30%, respectively. In the assay with K562 [4], this molecule had a pIC50 of 5.52.
For the molecule `COc1cc(O)c2c(O)cc(-c3ccc(C)c(F)c3)nc2c1`, the Activity in the assay on K562 [1] was 28%; with K562 [2], 18%; in the assay with K562 [3], 54%.
On to `COc1cc(O)c2c(O)cc(-c3cccnc3)nc2c1`, for which the Activity was determined as 24% with K562 [1], 45% in the assay on K562 [2] and 31% in the assay on K562 [3].
The like results for `COc1cc(O)c2c(O)cc(-c3cc(F)cc(F)c3)nc2c1` were, in that order, 42%, 18% and 40%.
`COc1cc(O)c2c(O)cc(-c3ccc(F)cc3)nc2c1`: the Activity worked out at 54% with K562 [1], 10% in the assay on K562 [2] and 36% with K562 [3].
The like results for `COc1cc(O)c2c(O)cc(-c3ccc(F)c(F)c3)nc2c1` were, in that order, 22%, 9% and 69%.
In the same order, the values of `COc1cc2nc(-c3ccccc3)cc(O)c2c(O)c1OC` are 47%, 8% and 45%.
With `COc1cc(O)c2c(O)cc(-c3cccc(CCl)c3)nc2c1`, the Activity in the assay with K562 [1] worked out at 30%; in the assay on K562 [2], 18%; in the assay with K562 [3], 51%.
In the same order, the values of `CCc1ccc(-c2cc(O)c3c(O)cc(OC)cc3n2)cc1` are 26%, 25% and 48%.
The like results for `CCn1c(-c2cccc(F)c2)cc(=O)c2c(O)cc(OC)cc21` were, in that order, 53%, 19% and 28%.
In the same order, the values of `CC(=O)O[C@H]1C(=O)[C@@]2(C)[C@H]([C@H](OC(=O)c3ccccc3)[C@]3(O)C[C@H](OC(=O)[C@H](O)[C@@H](NC(=O)c4ccccc4)c4ccccc4)C(C)=C1C3(C)C)[C@]1(OC(C)=O)CO[C@@H]1C[C@@H]2O` [PACLITAXEL] are 11%, 71% and 18%.
As to `COc1cc2nc(-c3ccccc3)cc(O)c2c(OC)c1OC`, the Activity in the assay on K562 [1] is listed as 47%; in the assay with K562 [2] it was 5%; with K562 [3] it was 48%.

In general, pIC50 refers to the negative decadic logarithm of the IC50, by convention in mol/L. The GI50 is the concentration at which growth is held to half of that of the control.
